Bioassay records deposited in PubChem BioAssay by several laboratories.
CaV13 ICDI inh: Disruptors of the CACNA1D IQ motif to Ca2+-dependent inactivation inhibitor domain association, primary screening, Förster resonance energy transfer in intact living …. hit rate 0.098% among 340,000. HEK cells, CFP/YFP FRET ICDI-IQ, plate reader, 10 min; percent FRET-ratio fall versus neutral wells. inhibition, % at 12.3 µM. AID 743397;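 active = mean replicate inhibition of at least 30% and at least 1% of replicates passing that level; inconclusive = only one of the two criteria is met; inactive = neither criterion is met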
XiGFP reactiv: X-chromosome reactivation activator; hit rate 0.055% among 360,000; XiGFP mouse fibroblasts, % GFP-positive cells imaging, 3 d; cells co-treated with 5-aza-dC sensitizer; scaled so ellipticine positive control = 100%; activation, % at 7.58 µM; AID 743238;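 active = mean normalized replicate activation at least 10% and every replicate at or above 10%; inconclusive = only one of the two criteria met; inactive = mean below 10% and not all replicates reach 10%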
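Assay system – SV40-immortalized XiGFP fibroblast cells, line 68-5-11 · Buffer or medium – DMEM supplemented with 5-aza-dC as sensitizing agent · Dosing – one concentration, pinned · Benchmarks – positive control ellipticine, 6 µM final · Times – 3 days compound exposure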
TWEAK Fn14 block: TWEAK-Fn14 signaling inhibition | TWEAK-stimulated Fn14 reporter cells, luciferase luminescence, 8 h | inhibition, % at 10 µM | hit rate 2% among 360,000 | AID 1159606; in the data active = inhibition above about 50%
LGR2 inh: blocks bursicon-induced cAMP signaling via Drosophila LGR2. hit rate 0.35% among 380,000. HEK293 LGR2, CRE-luciferase, bursicon-stimulated, 4 h. inhibition, % at 9.99 µM;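 active = drop in luminescence signal, shown as inhibition above about 50% in the replicate tests, limit read from the data, passing the limit was not always enough; inconclusive = probably only some replicates passing the limit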;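 note: agonist challenge used bursicon conditioned medium at about half maximal strength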
TROY signal inh: TROY signaling inhibition; Q293 LMP1-TROYcd NF-kB luciferase reporter, 4 h; inhibition, % at 10 µM; hit rate 0.98% among 360,000;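 active = compounds whose plate-normalised and pattern-corrected inhibition of the luciferase reporter signal at the single screening dose is 50% or more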
A number is an active result; i = inactive; ? = inconclusive; nt = not tested or not shown. Hits are enriched below; roughly 2% of the tested compounds scored in any of these assays.

SMILES	CaV13 ICDI inh	XiGFP reactiv	TWEAK Fn14 block	LGR2 inh	TROY signal inh
CCCCCCc1cc2cc(C(=O)NCc3ccccc3)c(=N)oc2cc1O	i	nt	i	i	i
FC(F)(F)c1nnc2c(Sc3ccc(Cl)cc3)nc3ccccc3n12	i	nt	61	nt	i
CCOc1cccc(C(=O)NC2=NCCS2)c1	i	i	i	i	i
O=C(C[C@@H]1CC[C@H]2[C@@H](COC[C@@H](O)CN2C(=O)C2CC2)O1)NCc1ccccc1Cl	nt	i	nt	i	nt
CC(=Cc1ccccc1)C(=O)c1ccccc1	i	i	i	i	i
CCC(=O)N(C)C[C@@H]1Oc2cc(C#CC3(O)CCCC3)ccc2S(=O)(=O)N([C@H](C)CO)C[C@H]1C	nt	i	nt	i	nt
O=C(COc1ccccc1Cl)Nc1nc(-c2ccncc2)cs1	i	i	52.9	i	i
O=C1[C@H](Oc2ccccc2)[C@@H](c2ccccc2)N1c1ccncc1	i	i	65	66	56
CCCN1[C@@H]2c3ccc(C4=CCCCC4)c(=O)n3C[C@H]1[C@H](CO)[C@H]2C(=O)Nc1ccccc1	nt	i	nt	i	nt
CC(C)(C)c1nnc(NS(=O)(=O)c2cc(Cl)ccc2Cl)s1	i	i	i	i	i
COc1cccc(-c2nn(C)c3sc(C(=O)N4CCN(c5ccccn5)CC4)cc23)c1	nt	nt	69	nt	62
CC1OC(Nc2ccc(N=Nc3ccccc3)cc2)C(O)C(O)C1O (configuration not stated)	i	i	i	i	i
O=C(NC(NC(=S)Nc1ccccc1)C(Cl)(Cl)Cl)c1cccc(Cl)c1 (configuration not stated)	i	nt	75.0	i	i
CCCn1nc([N+](=O)[O-])c(C(C#N)c2nc3ccccc3s2)c(Cl)c1=O (configuration not stated)	i	nt	77	i	i
O=C(NCC[C@H]1CC[C@H](NC(=O)C2CCCCC2)[C@@H](CO)O1)Nc1ccc(Cl)cc1	nt	i	nt	i	nt
Cc1ccc(NC(=O)Nc2cccc(F)c2)nc1	i	i	i	i	i
Oc1ccccc1CNc1ccc2c(c1)OCCO2	i	i	i	i	i
CC(C)(C)C(=O)N1CCc2cc(-c3csc(N)n3)ccc21	nt	nt	67	nt	i
O=C1CC(NC(=O)C(F)(F)F)=NN1c1ccccc1	i	i	i	i	i
Cc1cccc(CN2C(=O)/C(=C\c3ccc(C(=O)NCCN4CCOCC4)cc3)Sc3ccccc32)c1	nt	nt	i	nt	62
O=[N+]([O-])c1ccc2nc(/C=C/c3ccc(Cl)cc3)[nH]c2c1	i	nt	76	i	71
N#Cc1ccc(-c2ccc(C3[C@@H]4CN(C(=O)C5CC5)C[C@H]3N4)cc2)cc1 (some centres not stated)	nt	i	nt	90.3	nt
COc1ccc(/C=N/NC(=O)c2ccc3ccccc3c2)cc1OS(=O)(=O)c1ccc(NC(C)=O)cc1	nt	nt	52	nt	i
O=C(O)c1ccc(N/N=C/c2ccc(-c3ccccc3)cc2)cc1	i	i	i	i	i
COc1ccc(-n2c(C)cc(C(=O)COC(=O)c3ccc(O)cc3O)c2C)cc1	i	i	54	nt	i
SMILES	CaV13 ICDI inh	XiGFP reactiv	TWEAK Fn14 block	LGR2 inh	TROY signal inh
C[C@@H]1CN([C@@H](C)CO)C(=O)c2cc(NS(C)(=O)=O)ccc2O[C@@H](C)CCCCO[C@H]1CN(C)C	nt	i	nt	i	nt
COc1cccc(S(=O)(=O)N[C@H]2CC[C@@H](CCNC(=O)Cc3ccncc3)O[C@H]2CO)c1	nt	i	nt	i	nt
COCC(=O)Nc1ccc2c(c1)OC[C@@H](C)N(C(=O)c1ccncc1)C[C@H](C)[C@H](OC)CN(C)C2=O	nt	i	nt	i	nt
CN1CCC(OC(=O)c2ccc(Cl)cc2Cl)CC1	i	i	i	i	i
Cc1ccc(-c2nc(NC(=O)c3nn(C)cc3[N+](=O)[O-])sc2C)cc1C	i	nt	i	i	i
Cc1ccc(SCC(=O)Nc2ccc(N3CCN(c4ccccc4)CC3)c(F)c2)cc1	i	nt	i	nt	i
C[C@@H]1CN([C@H](C)CO)C(=O)c2cccc(NC(=O)c3ccc(-c4nccs4)cc3)c2O[C@H]1CN(C)CC1CCCCC1	nt	i	nt	i	nt
CCOC(=O)c1ccc(N=c2sc(C(=O)OC)cc(=O)n2CCCN2CCOCC2)cc1	i	i	i	i	i
CCN(CC)c1ccc2nc3ccc(N)cc3[n+](-c3ccccc3)c2c1	i	i	i	58.6	i
CC1C(=O)N(Cc2cn(CCC3OCCCO3)nn2)CCS(=O)(=O)N1Cc1ccc(-c2ccc(Cl)c(Cl)c2)cc1 (configuration not stated)	i	i	71	i	i
Cc1ccc(C(C)C)c(OCCNC(=O)c2cncc(Br)c2)c1	nt	nt	i	nt	i
CCC(=O)N(CC)C1=C(O)c2ccccc2C(=O)C1=O	i	nt	i	i	i
C[C@H](CO)N1C[C@H](C)[C@@H](CN(C)C(=O)C2CC2)Oc2ncc(/C=C/c3ccccc3)cc2C1=O	nt	i	nt	i	nt
CN(C)c1ccc(N=Nc2ccc(S(N)(=O)=O)cc2)cc1	i	i	i	i	i
O=S(=O)(Nc1cc(Sc2ncn[nH]2)c(O)c2ccccc12)c1ccccc1	i	i	95	97	62
CC(C)c1nnc(NC(=O)c2sc3ccccc3c2Cl)s1	nt	nt	i	nt	i
Cc1nn(CC(=O)c2ccccc2Cl)c(C)c1[N+](=O)[O-]	i	i	52	i	57
COCCn1c(C)cc(C(=O)Cn2nc(C(=O)O)c3ccccc3c2=O)c1C	i	i	69.2	i	i
Cc1nnc(NC(=O)c2cc3ccccc3o2)s1	i	i	i	i	i
CCOC(=O)c1sc(NC(=O)c2cc(-c3ccccc3)nc3ccccc23)c(C#N)c1C	nt	nt	62	nt	63
CC1=C(C(=O)OCCBr)C(c2cccc3ccccc23)NC(=O)N1 (configuration not stated)	i	i	53	i	i
CCCC(=O)Nc1ccc2c(c1)C(=O)N(C)[C@H]1CC[C@@H](CC(=O)NCc3ccccc3F)O[C@@H]1CO2	nt	i	nt	i	nt
Cc1cccc(Cn2nc(C(C)(C)C)cc2C(=O)Nc2ccc(F)cc2)c1	i	i	i	?	58
CN1CCc2c(sc(NC(=O)c3ccco3)c2C(N)=O)C1	i	i	i	i	i
CCOc1ccc(/C=C2\SC(=S)N(CCC(=O)O)C2=O)cc1	i	i	86	i	58
SMILES	CaV13 ICDI inh	XiGFP reactiv	TWEAK Fn14 block	LGR2 inh	TROY signal inh
C[C@@H]1CN([C@H](C)CO)C(=O)c2cccc(NS(=O)(=O)c3ccc(F)cc3)c2O[C@H]1CN(C)S(=O)(=O)c1cn(C)cn1	nt	i	nt	i	nt
COc1cc(C(=O)NC(=S)Nc2csc(-c3ccc(F)cc3)n2)cc(OC)c1OC	i	i	i	i	56.0
O=c1c(-c2ccccc2Cl)coc2c(CN3CCCCC3)c(O)ccc12	i	i	64.3	i	i
COc1cc(-c2cc(-c3ccccc3)nc(SCC(=O)Nc3nccs3)c2C#N)cc(OC)c1OC	nt	nt	i	nt	i
Cc1ccc(-c2ccccc2[C@@H]2C[C@H]3CN(C)C(=O)[C@]34CCCN24)o1	i	i	i	i	i
CCCC(=O)N(Cc1cc(=O)[nH]c2ccccc12)c1ccc(C)cc1C	i	i	i	i	i
CC(=O)NCCc1ccc(S(=O)(=O)N2CCCC2)cc1	i	nt	82	nt	i
